# From ChEMBL document CHEMBL1139532, “Synthesis and monoamine transporter binding properties of 3alpha-(substituted phenyl)nortropane-2beta-carboxylic acid methyl esters. Norepinephrine transporter selective compounds” (J Med Chem, 2005)
# pIC50, pKi: −log10 of the molar value.
# Tests used:
# [1] = molecular target: T1, Norepinephrine transporter (Rattus norvegicus, UniProt Q9WTR4); assay: Displacement of [3H]nisoxetine from norepinephrine transporter (NET) of rat cerebral cortex; format: tissue-based
# Procedure, shortened: (§1)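 Male Sprague-Dawley rat (200-250 g) cerebral cortex, 8 mg per tube, in 50 mM Tris, 120 mM NaCl, 5 mM KCl, pH 7.4 at 4 °C, with [3H]nisoxetine and 10 test concentrations. 1 µM desipramine defines nonspecific binding. GF/B filtration, ice-cold washes.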
# [2] = molecular target: T1, Norepinephrine transporter; assay: Inhibition of [3H]nisoxetine binding to rat cerebral cortex norepinephrine transporter; format: tissue-based; procedure, shortened: as §1
# [3] = molecular target: T2, Sodium-dependent serotonin transporter (Rattus norvegicus, UniProt P31652); assay: Displacement of [3H]paroxetine from serotonin transporter (5-HT) of rat cerebral cortex; format: tissue-based
# Procedure, shortened: (§2)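 Male Sprague-Dawley rat (200-250 g) brain tissue, 1.5 mg original wet weight, in 50 mM Tris, 120 mM NaCl, 5 mM KCl, pH 7.4, with 0.2 nM [3H]paroxetine and 10 test concentrations, 90 min at room temperature. 1 µM citalopram defines nonspecific binding. GF/B filtration.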
# [4] = molecular target: T2, Sodium-dependent serotonin transporter; assay: Inhibition of [3H]paroxetine binding to rat cortex serotonin transporter; procedure, shortened: as §2
# [5] = molecular target: Sodium-dependent dopamine transporter (Rattus norvegicus, UniProt P23977); assay: Inhibition of [3H]WIN-35428 binding to rat striatal dopamine transporter
# Chain of Sodium-dependent dopamine transporter (P23977 whole entry): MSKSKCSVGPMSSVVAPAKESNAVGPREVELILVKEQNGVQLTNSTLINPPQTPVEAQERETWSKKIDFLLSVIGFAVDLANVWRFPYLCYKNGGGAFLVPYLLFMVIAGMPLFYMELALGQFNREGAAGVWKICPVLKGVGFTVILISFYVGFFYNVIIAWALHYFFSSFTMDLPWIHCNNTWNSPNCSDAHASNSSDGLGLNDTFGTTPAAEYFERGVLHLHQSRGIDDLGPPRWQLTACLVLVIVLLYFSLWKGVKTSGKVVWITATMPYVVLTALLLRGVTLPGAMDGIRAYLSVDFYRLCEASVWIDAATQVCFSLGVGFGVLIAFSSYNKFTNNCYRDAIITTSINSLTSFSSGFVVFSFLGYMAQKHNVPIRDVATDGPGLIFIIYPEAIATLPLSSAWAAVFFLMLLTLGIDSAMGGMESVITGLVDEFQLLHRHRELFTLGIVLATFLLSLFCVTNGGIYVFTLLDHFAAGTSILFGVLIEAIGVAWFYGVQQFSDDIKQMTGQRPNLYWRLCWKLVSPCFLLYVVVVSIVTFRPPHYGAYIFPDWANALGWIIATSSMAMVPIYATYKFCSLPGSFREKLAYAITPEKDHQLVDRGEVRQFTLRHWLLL
# T2 sequence (P31652 whole entry): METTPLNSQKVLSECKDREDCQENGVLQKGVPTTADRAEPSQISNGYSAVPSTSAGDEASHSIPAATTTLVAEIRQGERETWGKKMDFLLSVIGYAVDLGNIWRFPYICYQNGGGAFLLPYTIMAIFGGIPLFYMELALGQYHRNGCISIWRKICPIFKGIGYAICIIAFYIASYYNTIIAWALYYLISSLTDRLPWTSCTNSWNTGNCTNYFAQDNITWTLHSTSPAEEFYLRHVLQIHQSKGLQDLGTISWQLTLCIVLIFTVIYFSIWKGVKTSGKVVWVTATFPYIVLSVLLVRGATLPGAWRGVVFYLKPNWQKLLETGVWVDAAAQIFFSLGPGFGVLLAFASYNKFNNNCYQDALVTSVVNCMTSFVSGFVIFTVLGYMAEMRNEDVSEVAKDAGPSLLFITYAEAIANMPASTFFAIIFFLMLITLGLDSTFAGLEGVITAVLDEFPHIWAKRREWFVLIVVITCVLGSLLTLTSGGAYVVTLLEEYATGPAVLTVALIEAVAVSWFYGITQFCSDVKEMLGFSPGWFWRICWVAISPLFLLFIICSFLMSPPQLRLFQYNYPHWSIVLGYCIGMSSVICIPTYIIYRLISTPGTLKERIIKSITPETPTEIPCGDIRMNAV
# T1 sequence (Q9WTR4 whole entry): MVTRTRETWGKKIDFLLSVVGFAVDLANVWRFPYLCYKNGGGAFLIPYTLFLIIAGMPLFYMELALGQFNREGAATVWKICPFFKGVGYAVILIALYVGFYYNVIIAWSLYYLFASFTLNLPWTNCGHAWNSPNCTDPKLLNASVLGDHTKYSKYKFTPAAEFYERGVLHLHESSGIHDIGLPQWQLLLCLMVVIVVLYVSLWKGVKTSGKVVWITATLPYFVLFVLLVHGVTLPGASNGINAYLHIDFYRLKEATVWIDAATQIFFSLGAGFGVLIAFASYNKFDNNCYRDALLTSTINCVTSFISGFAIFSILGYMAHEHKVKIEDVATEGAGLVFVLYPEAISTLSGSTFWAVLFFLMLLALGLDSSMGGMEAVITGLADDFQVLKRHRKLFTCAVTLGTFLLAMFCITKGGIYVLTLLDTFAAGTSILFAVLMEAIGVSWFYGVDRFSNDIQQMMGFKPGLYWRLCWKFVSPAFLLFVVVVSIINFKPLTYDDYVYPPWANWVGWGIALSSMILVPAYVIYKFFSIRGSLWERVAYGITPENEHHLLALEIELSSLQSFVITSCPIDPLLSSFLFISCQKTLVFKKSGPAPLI
SMILES,pKi [1],pIC50 [2],pKi [3],pIC50 [4],pIC50 [5]
COC(=O)C1C(c2ccc(F)c(C)c2)CC2CCC1N2C (centres undefined),7.13,6.83,6.59,5.94,7.86
COC(=O)C1C2CCC(CC1c1cc(F)cc(F)c1)N2 (centres undefined),8.69,8.39,7.86,7.25,8.63
COC(=O)C1C2CCC(CC1c1cccc(F)c1)N2 (centres undefined),8.40,8.01,7.57,6.96,8.63
COC(=O)C1C2CCC(CC1c1ccc(F)c(C)c1)N2 (centres undefined),8.67,8.37,7.77,7.16,8.03
COC(=O)C1C(c2ccc(C)c(F)c2)CC2CCC1N2C (centres undefined),7.65,,6.55,5.94,8.13
COC(=O)C1C2CCC(CC1c1ccc(C)c(F)c1)N2 (centres undefined),9.37,9.07,7.62,7.01,8.05
COC(=O)C1C2CCC(CC1c1ccc(F)c(F)c1)N2 (centres undefined),8.59,8.20,7.26,6.65,8.25
